Assay results from paper PMC9710334 (BMJ Open Gastroenterology, 2022).
Values joined by “and” are separate entries in the source; they are usually repeats but may differ in a detail not shown here. Identical values can stand only once. “Also recorded” adds a separate entry of the source.

Legend:
[1] = system: patients with advanced PBC; experiment: Serum liver function parameters during OP-724 administration; type: in vivo, human
CBP/β-catenin = settings: cited from earlier work
[2] = system: cholestatic liver fibrosis models; settings: cited from earlier work
[3] = system: P300/β-catenin signalling; settings: ref 20 23; cited from earlier work
[4] = system: patients with liver cirrhosis induced by hepatitis B or C virus; settings: cited from earlier work
[5] = Plasma pharmacokinetics of OP-724 and C-82 after OP-724 infusion; type: in vivo, human; settings: for OP-724 AUC0-24h / OP-724 Cmax / OP-724 Tmax / OP-724 T1/2: plasma
Procedure, shortened: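 A single iv dose of 280 or 380 mg/m2 was infused over 4 hours. Blood was drawn predose, at 30 min and 1, 2 and 4 hours after dosing, then 1, 5 and 20 hours after the infusion ended. Plasma parent and metabolite C-82 were quantified. […] Values are mean±SD.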

[6] = system: liver fibrosis in patients with advanced PBC; experiment: Paired liver biopsy histology; type: in vivo, human
Procedure, shortened: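 Paired liver biopsies were taken at screening (baseline) and within 2 weeks of the final dose of the 12-cycle iv regimen (280 or 380 mg/m2/4 hours, twice weekly). Sections were stained with Masson's trichrome, H&E and Sirius red. Three independent central pathologists scored the slides blinded, using Knodell and Ishak modified HAI for grade and fibrosis stage. Analysis was descriptive.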

[7] = OP-724 280 mg/m^2/4 hours, Max, N=6
[8] = OP-724 280 mg/m^2/4 hours, Median, N=6
[9] = OP-724 280 mg/m^2/4 hours, Min, N=6
[10] = single OP-724 iv infusion 280 mg/m^2/4 hours, Mean, N=6
[11] = single OP-724 iv infusion 380 mg/m^2/4 hours, Mean, N=1
[12] = patient P101-02, 12 weeks, baseline 2
[13] = patient P101-04, 12 weeks, baseline 1
[14] = patient P101-07, 12 weeks, baseline 2
[15] = patient P101-07, 12 weeks, baseline 3
[16] = patient P101-08, 12 weeks, baseline 3

C[C@H]1[C@H]2N(C(=O)CN(C)N2C(=O)NCc2ccccc2)[C@@H](Cc2ccc(OP(=O)(O)O)cc2)C(=O)N1Cc1cccc2cccnc12 [OP-724]
serum ALP and GGT levels ([1]; 5, 9, 12 and 16 weeks vs baseline): did not show a tendency to decrease | patients whose abnormally high baseline total bile acid values decreased ([1]; 12 weeks, of five patients with baseline and 12-week data): four | serum total bile acid level ([1]; during OP-724 administration, no significant difference): downward trend; also recorded: tendency to decrease | increase in the albumin level ([1]; this study): this tendency was not observed | inhibition of the interaction between CBP and β-catenin (CBP/β-catenin): selectively inhibits | antifibrotic effect [2]: exerts an antifibrotic effect | inhibition of P300/β-catenin signalling [3]: does not inhibit | liver dysfunction reported as SAE ([4]; one patient at level 3 (380 mg/m^2/4 hours), PRI-724-2101 study ref 25): severe liver dysfunction | harmful effects in humans ([4]; phase 1 or 1/2a clinical trials ref 24 25): does not have harmful effects in humans | albumin level ([4]; previous clinical trials ref 24 25): increase in the albumin level | OP-724 AUC0-24h [5, 7]: 9210 ng･h/mL | OP-724 Cmax [5, 7]: 2460 ng/mL | OP-724 Tmax [5, 7]: 4 h | OP-724 AUC0-24h [5, 8]: 6340 ng･h/mL | OP-724 Cmax [5, 8]: 2000 ng/mL | OP-724 Tmax [5, 8]: 2 h | OP-724 AUC0-24h [5, 9]: 3880 ng･h/mL | OP-724 Cmax [5, 9]: 1080 ng/mL | OP-724 Tmax [5, 9]: 0.5 h | OP-724 T1/2 ([5]; single OP-724 iv infusion 280 mg/m^2/4 hours, Mean, N=4): 0.438 h | OP-724 AUC0-24h [5, 10]: 6420±1910 ng･h/mL and 6420 ng･h/mL | OP-724 Cmax [5, 10]: 1850 ng/mL | OP-724 Tmax [5, 10]: 1.9 h | OP-724 AUC0-24h [5, 11]: 10200 ng·h/mL | OP-724 Cmax [5, 11]: 3980 ng/mL | OP-724 T1/2 [5, 11]: 0.497 h | OP-724 Tmax [5, 11]: 1 h | time after initiating administration at which plasma OP-724 reached Cmax ([5]; single dose, all patients): 0.5 to 4 h | patients with a decrease in the fibrosis stage by 1 or more ([6]; paired biopsies, baseline vs 12 weeks, 2/5 patients): 40% | patients with a decrease (improvement) in the mHAI score ([6]; paired biopsies, baseline vs 12 weeks, 3/5 patients): 60% | patients with a decrease in the CPA ([6]; paired biopsies, baseline vs 12 weeks, three of five patients): 60% | Modified HAI score: Confluent necrosis ([6]; patient P101-01, 12 weeks, baseline 0): 0 | Modified HAI score: Lobular inflammation ([6]; patient P101-01, 12 weeks, baseline 1): 1 | Modified HAI score: Interface hepatitis ([6]; patient P101-01, 12 weeks, baseline 2): 2 | Modified HAI score: Portal inflammation ([6]; patient P101-01, 12 weeks, baseline 3): 3 | Modified HAI score: Stage ([6]; patient P101-01, 12 weeks, baseline 4): 3 | Modified HAI score: HAI score ([6]; patient P101-01, 12 weeks, baseline 6): 6 | Collagen proportional area, Sirius red positive area ([6]; patient P101-01, 12 weeks, baseline 7.8010627): 2.739% | Modified HAI score: Confluent necrosis ([6]; patient P101-02, 12 weeks, baseline 0): 0 | Modified HAI score: Interface hepatitis [6, 12]: 1 | Modified HAI score: Lobular inflammation [6, 12]: 1 | Modified HAI score: Portal inflammation [6, 12]: 1 | Collagen proportional area, Sirius red positive area ([6]; patient P101-02, 12 weeks, baseline 4.9477138): 3.714% | Modified HAI score: Stage ([6]; patient P101-02, 12 weeks, baseline 5): 5 | Modified HAI score: HAI score ([6]; patient P101-02, 12 weeks, baseline 6): 3 | Modified HAI score: Confluent necrosis ([6]; patient P101-04, 12 weeks, baseline 0): 1 | Modified HAI score: Lobular inflammation [6, 13]: 2 | Modified HAI score: Portal inflammation [6, 13]: 3 | Modified HAI score: Interface hepatitis ([6]; patient P101-04, 12 weeks, baseline 2): 3 | Modified HAI score: Stage ([6]; patient P101-04, 12 weeks, baseline 3): 5 | Modified HAI score: HAI score ([6]; patient P101-04, 12 weeks, baseline 4): 9 | Collagen proportional area, Sirius red positive area ([6]; patient P101-04, 12 weeks, baseline 6.8891091): 7.584% | Modified HAI score: Confluent necrosis [6, 14]: 0 | Modified HAI score: Interface hepatitis [6, 14]: 2 | Modified HAI score: Lobular inflammation [6, 15]: 2 | Modified HAI score: Portal inflammation [6, 15]: 2 | Modified HAI score: Stage [6, 15]: 3 | Collagen proportional area, Sirius red positive area ([6]; patient P101-07, 12 weeks, baseline 3.8731926): 3.646% | Modified HAI score: HAI score ([6]; patient P101-07, 12 weeks, baseline 10): 6 | Modified HAI score: Confluent necrosis [6, 16]: 0 | Modified HAI score: Lobular inflammation [6, 16]: 3 | Modified HAI score: Portal inflammation [6, 16]: 2 | Modified HAI score: Interface hepatitis ([6]; patient P101-08, 12 weeks, baseline 4): 1 | Modified HAI score: Stage ([6]; patient P101-08, 12 weeks, baseline 5): 2 | Collagen proportional area, Sirius red positive area ([6]; patient P101-08, 12 weeks, baseline 7.7587483): 3.484% | Modified HAI score: HAI score ([6]; patient P101-08, 12 weeks, baseline 13): 6 | septal thickness in liver parenchyma, Masson's trichrome staining ([6]; patients P101-01 and P101-08, after OP-724 administration): reduction in septal thickness
